Drawing on ChEMBL document CHEMBL5260851, “Iodinated Choline Transport-Targeted Tracers” (J Med Chem, 2020), this text covers Drug uptake for three compounds.

Data set [1] concerns PC-3. Kind of data set: Biodistribution in human PC-3 cells xenografted mouse measured after 3 hrs by SPECT method. The format is ADME, organism-based. To be noted: in vivo. In outline: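 Mice carried subcutaneous PC-3 xenografts. Static whole-body SPECT scans of 30 min under 2% isoflurane were run at 1, 3 and 24 h p.i., then a 20 min double CT.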
For orientation: A xenograft is tissue or cells of one species grown in another, often human tumour cells in immunodeficient mice.

Data set [2] relates to PC-3. In words: Biodistribution in human PC-3 cells xenografted mouse measured after 3 hrs by PET method. The following applies: in vivo. The format is ADME, organism-based. In outline: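 Mice carried subcutaneous PC-3 xenografts (5 × 10⁶ cells, right flank), with tumors at 100–300 mm³. [18F]fluorocholine 5–7 MBq was given retro-orbitally.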

Consider `C[N+](C)(CCO)CCCCCCOc1cccc([123I])c1.[Br-]`, for which, in the data set on PC-3 [1], the Drug uptake result is given as “Not Active”.
On the same count and under the same terms, with `CS(=O)(=O)[O-].OCC[N+]1(Cc2cccc([123I])c2)CCCC1` the entry was “Not Active”.
On to `C[N+](C)(C[18F])CCO.[Cl-]`, for which, in the data set on PC-3 [2], the Drug uptake entry is “Not Active”.
